Reference: publication PMC9044438 (Cell reports, 2022)

System: HCT116 cells
Experiment: RNA-seq of nuclear RNA from HCT116 cells electroporated with peptide
Format: cell-based, human
Conditions: 10 μM Nutlin-3a, 3 h, versus DMSO
Method in brief: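 HCT116 cells were trypsinized and electroporated with 0 or 10 μM peptide into antibiotic-free McCoy's 5A (serum-free in the second run). They then went to medium with 0.1% DMSO or 10 μM Nutlin-3a, plus 200 nM peptide in peptide wells, for 3 h at 37°C. Nuclei were isolated in 0.5% NP-40 lysis buffer, and nuclear RNA was TRIzol-extracted with extra phenol/chloroform cleanup.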

## COc1ccc(C2=N[C@@H](c3ccc(Cl)cc3)[C@@H](c3ccc(Cl)cc3)N2C(=O)N2CCNC(=O)C2)c(OC(C)C)c1 [Nutlin-3a]
  expression of p53 target genes: induced expression of p53 target genes
